Active and inactive are the calls of the source. No cut-off for these calls is given here.
Columns and labels:
[1] = target: T1, Muscarinic acetylcholine receptor M3 (Homo sapiens, UniProt P20309); assay: Antagonist activity at human cloned muscarinic M3 receptor expressed in CHO cells assessed as inhibition of acetylcholine-induced calcium mobilization by FLIPR assay; type: functional, cell-based
Target sequence in this assay (P20309 whole entry): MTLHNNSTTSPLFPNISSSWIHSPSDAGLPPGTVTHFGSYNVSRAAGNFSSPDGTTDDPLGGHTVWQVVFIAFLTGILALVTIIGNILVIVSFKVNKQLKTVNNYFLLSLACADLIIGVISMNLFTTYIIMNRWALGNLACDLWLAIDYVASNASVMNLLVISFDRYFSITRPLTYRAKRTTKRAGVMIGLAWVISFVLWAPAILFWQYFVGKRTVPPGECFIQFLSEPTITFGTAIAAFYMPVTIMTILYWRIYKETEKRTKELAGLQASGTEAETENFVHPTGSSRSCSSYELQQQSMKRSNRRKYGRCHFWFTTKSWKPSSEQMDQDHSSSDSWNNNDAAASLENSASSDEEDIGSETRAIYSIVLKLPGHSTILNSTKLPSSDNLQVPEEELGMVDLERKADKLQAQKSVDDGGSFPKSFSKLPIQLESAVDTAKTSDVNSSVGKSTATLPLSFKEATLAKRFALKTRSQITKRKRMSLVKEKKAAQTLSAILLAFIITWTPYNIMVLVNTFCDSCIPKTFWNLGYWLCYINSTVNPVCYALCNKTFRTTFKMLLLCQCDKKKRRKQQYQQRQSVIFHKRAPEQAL

[2] = target: T1, Muscarinic acetylcholine receptor M3; assay: Antagonist activity at human cloned muscarinic M3 receptor expressed in CHO cells assessed as inhibition of acetylcholine-induced calcium mobilization by single concentration kinetic based-FLIPR assay; type: functional, cell-based; conditions: read-out: pA2 (converted)
Target sequence in this assay (P20309 whole entry): as above

[3] = target: T2, Muscarinic acetylcholine receptor M2 (Homo sapiens, UniProt P08172); assay: Antagonist activity at human cloned muscarinic M2 receptor expressed in CHO cells assessed as inhibition of acetylcholine-induced calcium mobilization by single concentration kinetic based-FLIPR assay; type: functional, cell-based; conditions: read-out: pA2 (converted)
T2 sequence (P08172 whole entry): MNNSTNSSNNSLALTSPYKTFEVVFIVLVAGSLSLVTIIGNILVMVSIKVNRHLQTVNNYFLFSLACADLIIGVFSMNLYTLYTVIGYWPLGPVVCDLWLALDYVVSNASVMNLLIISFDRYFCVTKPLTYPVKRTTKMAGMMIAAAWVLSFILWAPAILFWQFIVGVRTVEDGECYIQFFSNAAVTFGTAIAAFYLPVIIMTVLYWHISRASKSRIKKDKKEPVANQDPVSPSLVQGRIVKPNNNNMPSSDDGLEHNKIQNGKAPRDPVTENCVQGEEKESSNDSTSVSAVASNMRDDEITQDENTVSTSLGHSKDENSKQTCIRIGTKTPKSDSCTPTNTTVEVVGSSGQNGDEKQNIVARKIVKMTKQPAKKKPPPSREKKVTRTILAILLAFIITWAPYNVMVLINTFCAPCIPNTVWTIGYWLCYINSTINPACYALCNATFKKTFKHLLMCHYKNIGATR

Mus musculus [4] = assay: Inhibition of methacholine-induced bronchoconstriction in intranasally single dosed conscious BALB/c mouse by plethysmography; type: functional
[5] = target: T3, Muscarinic acetylcholine receptor M1 (Homo sapiens, UniProt P11229); assay: Antagonist activity at human cloned muscarinic M1 receptor expressed in CHO cells assessed as inhibition of acetylcholine-induced calcium mobilization by single concentration kinetic based-FLIPR assay; type: functional, cell-based; conditions: read-out: pA2 (converted)
T3 sequence (P11229 whole entry): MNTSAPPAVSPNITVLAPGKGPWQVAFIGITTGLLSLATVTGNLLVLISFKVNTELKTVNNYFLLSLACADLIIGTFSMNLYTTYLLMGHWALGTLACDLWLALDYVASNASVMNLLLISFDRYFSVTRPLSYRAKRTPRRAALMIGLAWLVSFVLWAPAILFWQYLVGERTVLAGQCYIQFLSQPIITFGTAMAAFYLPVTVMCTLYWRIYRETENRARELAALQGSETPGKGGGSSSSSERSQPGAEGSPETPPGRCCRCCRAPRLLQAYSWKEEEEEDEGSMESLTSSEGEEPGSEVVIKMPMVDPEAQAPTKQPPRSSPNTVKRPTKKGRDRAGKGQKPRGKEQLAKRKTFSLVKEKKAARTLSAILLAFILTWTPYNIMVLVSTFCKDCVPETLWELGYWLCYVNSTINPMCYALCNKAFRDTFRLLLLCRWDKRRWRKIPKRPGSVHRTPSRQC

[6] = target: T1, Muscarinic acetylcholine receptor M3; assay: Antagonist activity at human muscarinic M3 receptor assessed as offset time for 50% of carbachol-induced human bronchus contraction to return at 10 nM; type: functional
Procedure, shortened: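 Human bronchial strips (primary, secondary or tertiary airways, obtained at autopsy) were mounted in organ baths on force-displacement transducers. Strips were preincubated 2 h with 10 nM antagonist, then given increasing carbachol to […]. Antagonist was then removed and tissue superfused with carbachol-containing buffer while tension recovery was tracked. The result is minutes to 50% reversal of blockade (off t50).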
Target sequence in this assay (P20309 whole entry, looked up): as the sequence (P20309 whole entry) above

[7] = target: T2, Muscarinic acetylcholine receptor M2; assay: Displacement of [3H]N-methyl scopolamine from human cloned muscarinic M2 receptor expressed in CHO cells coexpressing Gqi5 by scintillation proximity assay; type: cell-based
Procedure, shortened: (§1)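 Scintillation proximity assay on membranes from CHO cells expressing human M1, M2 or M3 receptors, competing against 0.5 nM [3H]-N-methyl scopolamine; Ki reported as mean of three independent assays.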

Mus musculus [8] = assay: Inhibition of methacholine-induced bronchoconstriction in intranasally single dosed conscious BALB/c mouse assessed as time to 50% loss of maximum protection at 0.5 ug by plethysmography; type: functional
Procedure, shortened: (§2)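 Conscious mice dosed intranasally in 50 µL vehicle (10% DMSO), then methacholine challenge; barometric plethysmography measured enhanced pause (Penh) at times from 15 min to 96 h after dosing; duration taken as time to 50% loss of maximum protection.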

[9] = target: T3, Muscarinic acetylcholine receptor M1; assay: Displacement of [3H]N-methyl scopolamine from human cloned muscarinic M1 receptor expressed in CHO cells coexpressing Gqi5 by scintillation proximity assay; type: cell-based; procedure, shortened: as §1
[10] = Clearance in rat plasma at 3.5 mg/kg, iv; type: ADME, organism-based; parameters: dose 3.5 mg/kg, route intravenous
Procedure, shortened: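 Systemic plasma clearance in rat after intravenous dosing.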

[11] = target: T1, Muscarinic acetylcholine receptor M3; assay: Antagonist activity at human muscarinic M3 receptor assessed as inhibition of carbachol-induced bronchus contraction; type: functional; conditions: read-out: pA2 (converted)
Target sequence in this assay (P20309 whole entry): as the sequence (P20309 whole entry) above

[12] = target: T1, Muscarinic acetylcholine receptor M3; assay: Antagonist activity at human cloned muscarinic M3 receptor expressed in CHO cells assessed as reversible inhibition of acetylcholine-induced calcium mobilization for 90 mins measured after 180 mins of washout period by FLIPR assay; type: functional, cell-based
Procedure, shortened: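 CHO cells expressing cloned human M3 receptors were incubated 90 min with vehicle or 1.0, 10 or 100 nM compound, then washed out for 180 min with 18 buffer changes. Cells were then stimulated with ACh, and calcium mobilization was read by FLIPR. Reversibility was judged from ACh concentration-response curves against no-drug levels.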
Target sequence in this assay (P20309 whole entry, looked up): as the sequence (P20309 whole entry) above

[13] = target: T1, Muscarinic acetylcholine receptor M3; assay: Displacement of [3H]N-methyl scopolamine from human cloned muscarinic M3 receptor expressed in CHO cells coexpressing Gqi5 by scintillation proximity assay; type: cell-based
Target sequence in this assay (P20309 whole entry): as the sequence (P20309 whole entry) above

[14] = Clearance in rat plasma at 0.5 mg/kg, iv; type: ADME, organism-based; parameters: dose 0.5 mg/kg, route intravenous
Procedure, shortened: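 Rats received a single intravenous dose of 0.5 mg/kg; systemic plasma clearance was reported in ml/min/kg.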

Mus musculus [15] = assay: Inhibition of methacholine-induced bronchoconstriction in intranasally single dosed conscious BALB/c mouse assessed as time to 50% loss of maximum protection at 0.05 ug by plethysmography; type: functional; procedure, shortened: as §2

Compound	IC50 [1] [nM]	Kb [2] [nM]	further results
OCCC[N+]12CCC(C(O)(c3ccccc3)c3ccccc3)(CC1)CC2	29500	–	–
OC(c1ccccc1)(c1ccccc1)C12CC[N+](CCOCc3ccccc3F)(CC1)CC2	< 10	0.0398	–
OC(c1ccccc1)(c1ccccc1)C12CC[N+](CCCCCOc3ccccc3)(CC1)CC2	306	–	–
OC(c1ccccc1)(c1ccccc1)C12CC[N+](CCOCc3ccccc3)(CC1)C2	< 10	0.398	–
COc1ccc(C(O)(c2ccc(OC)cc2)C23CC[N+](CCOCc4ccccc4)(CC2)CC3)cc1	36	–	–
COc1cccc(COCC[N+]23CCC(C(O)(c4ccccc4)c4ccccc4)(CC2)CC3)c1	< 10	2	–
OC(c1ccccc1)(c1ccccc1)C1CC2CCN1CC2 (stereo not drawn)	6600	–	–
COCCC[N+]12CCC(C(O)(c3ccccc3)c3ccccc3)(CC1)CC2	829	–	–
OC(c1ccccc1)(c1ccccc1)C12CC[N+](CCOCc3cccc(Br)c3)(CC1)CC2	< 10	0.126	–
OC(CC1CN2CCC1CC2)(c1ccccc1)c1ccccc1 (stereo not drawn)	145	–	–
OC(c1ccccc1)(c1ccccc1)C12CC[N+](CCCCc3ccccc3)(CC1)CC2	< 10	0.501	–
CC(C)(C)c1ccc(COCC[N+]23CCC(C(O)(c4ccccc4)c4ccccc4)(CC2)CC3)cc1	39	–	–
OC(c1ccccc1)(c1ccccc1)C12CC[N+](CCOCc3cccc(F)c3)(CC1)CC2	< 10	0.0251	–
CCC[N+]12CCC(C(O)(c3ccccc3)c3ccccc3)(CC1)CC2	208	–	–
OC(CC1C[N+]2(CCc3ccccc3)CCC1CC2)(c1ccccc1)c1ccccc1 (stereo not drawn)	122	–	–
OCC[N+]12CCC(C(O)(c3ccccc3)c3ccccc3)(CC1)CC2	486	–	–
OC(c1ccccc1)(c1ccccc1)C12CC[N+](CCOCc3ccc(Br)cc3)(CC1)CC2	< 10	0.0398	–
Cc1ccccc1COCC[N+]12CCC(C(O)(c3ccccc3)c3ccccc3)(CC1)CC2	13	3.98	–
OC(c1ccccc1)(c1ccccc1)C1CN2CCC1CC2 (stereo not drawn)	1100	–	–
OC(c1ccccc1)(c1ccccc1)C12CC[N+](CCOCc3ccccc3Br)(CC1)CC2	22	3.16	–
N#Cc1ccc(COCC[N+]23CCC(C(O)(c4ccccc4)c4ccccc4)(CC2)CC3)cc1	< 10	0.398	–
COCC[N+]12CCC(C(O)(c3ccccc3)c3ccccc3)(CC1)CC2	30	–	–

Compound	IC50 [1] [nM]	Kb [2] [nM]	further results
COc1cccc(C(O)(c2cccc(OC)c2)C23CC[N+](CCOCc4ccccc4)(CC2)CC3)c1	17	–	–
OC(c1ccc(F)cc1)(c1ccc(F)cc1)C12CC[N+](CCOCc3ccccc3)(CC1)CC2	< 10	0.0631	–
OC(c1ccccc1)(c1ccccc1)C12CCN(CC1)CC2	1070	–	–
OC(c1ccccc1)(c1ccccc1)C12CC[N+](CCCOc3ccccc3)(CC1)CC2.[Br-]	< 10	–	Kb [3]: 1.26 nM; ED50 (Mus musculus [4]): 0.08 µg; Kb [5]: 3.16 nM; Activity [6]: 57 min; Ki [7]: 0.94 nM; Activity (Mus musculus [8]): 34 h; Ki [9]: 0.64 nM; clearance [10]: 37 mL/min/kg; Kb [11]: 1.26 nM; Activity [12]: inactive; Ki [13]: 0.13 nM
C[N+]12CCC(C(O)(c3ccccc3)c3ccccc3)(CC1)CC2	935	–	–
OC(c1ccccc1)(c1ccccc1)C12CC[N+](CC3CC3)(CC1)CC2	1960	–	–
OC(c1ccccc1)(c1ccccc1)C12CC[N+](CCc3ccccc3)(CC1)CC2	87	–	–
N#CC(c1ccccc1)(c1ccccc1)C12CC[N+](CCOCc3ccccc3)(CC1)C2	< 10	0.501	–
OC(c1ccccc1)(c1ccccc1)C12CC[N+](CCOCc3ccc(Cl)cc3)(CC1)CC2	< 10	0.0631	–
Cc1ccc(C(O)(c2ccc(C)cc2)C23CC[N+](CCOCc4ccccc4)(CC2)CC3)cc1	12	–	–
CCCC[N+]12CCC(C(O)(c3ccccc3)c3ccccc3)(CC1)CC2	135	–	–
Cc1ccc(COCC[N+]23CCC(C(O)(c4ccccc4)c4ccccc4)(CC2)CC3)cc1	< 10	0.0398	–
OC(c1ccccc1)(c1ccccc1)C1C[N+]2(CCc3ccccc3)CCC1CC2 (stereo not drawn)	2820	–	–
OC(c1ccccc1)(c1ccccc1)C12CC[N+](CCOCc3ccccc3)(CC1)CC2.[Br-] [UMECLIDINIUM BROMIDE]	–	–	Kb [3]: 0.0316 nM; clearance [14]: 92 mL/min/kg; ED50 (Mus musculus [4]): 0.02 µg; Kb [5]: 0.316 nM; Activity [6]: 145 min; Ki [7]: 0.15 nM; Ki [9]: 0.16 nM; Activity (Mus musculus [15]): >48 h; Activity [12]: Active
OC(c1ccccc1)(c1ccccc1)C12CC[N+](CCOCc3ccc(F)cc3)(CC1)CC2	< 10	0.0794	–
Cc1cccc(COCC[N+]23CCC(C(O)(c4ccccc4)c4ccccc4)(CC2)CC3)c1	< 10	0.1	–
CC[N+]12CCC(C(O)(c3ccccc3)c3ccccc3)(CC1)CC2	104	–	–
OC(c1ccccc1)(c1ccccc1)C12CC[N+](CCOc3ccccc3)(CC1)CC2	< 10	0.794	–
OC(c1cccc(F)c1)(c1cccc(F)c1)C12CC[N+](CCOCc3ccccc3)(CC1)CC2	< 10	0.251	–
OC(c1ccccc1)(c1ccccc1)C12CC[N+](CCCCOc3ccccc3)(CC1)CC2	9.5	10	–
N#Cc1ccccc1COCC[N+]12CCC(C(O)(c3ccccc3)c3ccccc3)(CC1)CC2	5400	–	–
NCC[N+]12CCC(C(O)(c3ccccc3)c3ccccc3)(CC1)CC2	850	0.398	–

From ChEMBL document CHEMBL1153420, “Discovery of novel 1-azoniabicyclo[2.2.2]octane muscarinic acetylcholine receptor antagonists” (J Med Chem, 2009)
